Screens: PubChem BioAssay, Sanford-Burnham Center for Chemical Genomics
Not all results are given here.
HKDC1 act – HKDC1 (human) hexokinase activation; Q2TB90; recombinant HKDC1, G6PDH/diaphorase resazurin fluorescence; hits give low values; activity change, negative = activation, % at 20 µM; hit rate 0.056% among 340,000; AID 493187;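 active means activation of 40% or more at 20 µM, a change of -40% or lower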
Target sequence (Q2TB90 whole entry, looked up): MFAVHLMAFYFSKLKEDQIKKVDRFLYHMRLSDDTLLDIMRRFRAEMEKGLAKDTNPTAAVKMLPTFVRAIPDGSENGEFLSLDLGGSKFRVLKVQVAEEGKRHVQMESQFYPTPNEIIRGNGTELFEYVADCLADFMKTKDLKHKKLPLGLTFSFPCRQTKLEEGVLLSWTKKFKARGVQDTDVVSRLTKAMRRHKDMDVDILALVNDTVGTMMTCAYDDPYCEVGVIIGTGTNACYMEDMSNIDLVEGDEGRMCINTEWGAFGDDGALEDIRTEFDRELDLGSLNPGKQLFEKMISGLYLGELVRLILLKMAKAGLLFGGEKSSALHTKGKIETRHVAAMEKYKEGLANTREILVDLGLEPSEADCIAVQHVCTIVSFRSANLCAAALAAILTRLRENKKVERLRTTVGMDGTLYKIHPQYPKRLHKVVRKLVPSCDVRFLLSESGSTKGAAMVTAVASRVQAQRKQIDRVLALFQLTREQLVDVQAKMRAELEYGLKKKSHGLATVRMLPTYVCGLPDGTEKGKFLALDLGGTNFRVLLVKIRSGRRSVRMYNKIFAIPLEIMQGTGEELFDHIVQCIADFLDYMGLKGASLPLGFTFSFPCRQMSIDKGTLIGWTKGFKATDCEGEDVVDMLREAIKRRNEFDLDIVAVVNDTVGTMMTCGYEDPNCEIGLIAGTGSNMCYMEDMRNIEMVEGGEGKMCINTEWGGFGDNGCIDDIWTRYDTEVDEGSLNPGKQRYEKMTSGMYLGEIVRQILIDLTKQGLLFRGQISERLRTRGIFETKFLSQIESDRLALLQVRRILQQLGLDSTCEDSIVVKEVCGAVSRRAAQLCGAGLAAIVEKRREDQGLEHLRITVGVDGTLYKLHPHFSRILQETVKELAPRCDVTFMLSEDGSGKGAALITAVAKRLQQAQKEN
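Material – in-house human HKDC1 enzyme, G6PDH and diaphorase coupling enzymes · Input – HKDC1 at 5 µg/mL final · Buffer or medium – pH 8.0 Tris with MgCl2 · Dosing – single compound dose of 20 µM, 1% DMSO final · Incubation – 90 min, room temperature · Technique – resorufin fluorescence from 100 µM resazurin, NADP 1 mM, Ex 525/Em 613 nm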
Starred values were filed as active, the others as inactive.

SMILES | HKDC1 act
CC(C)CNC(=O)COC(=O)CNC(=O)c1cc(Cl)cc([N+](=O)[O-])c1 | -52*
Cc1cccc(N=C2NN=C(c3c(C)[nH]c4ccccc34)CS2)c1 | -41*
NC(CSC(c1ccccc1)(c1ccccc1)c1cccc2ccccc12)C(=O)O (stereo not given) | 35
CC(=O)C1=C(c2ccccc2)N(C(C)=O)n2c(C)nnc2S1 | -315*
CC1=NOC(=O)/C1=C\c1ccc(-c2ccc(Cl)cc2Cl)o1 | 54
O=S(=O)(Nc1cc(Sc2ncn[nH]2)c(O)c2ccccc12)c1ccccc1 | 55
CCOC(=O)C1=C(O)c2ccccc2C(=O)/C1=C\c1ccc(CC)cc1 | 59
COc1ccc(NC(=O)c2cc3ccccc3cc2O)cc1 | 38
CC(=NNc1nc2ccccc2o1)c1cc2ccccc2cn1 | -48*
O=C(NCCc1ccccc1)c1cnn2c(C(F)F)cc(C3CC3)nc12 | 47
Cc1cccc(N=C2NN=C(c3ccc4c(c3)OCCO4)CS2)c1 | -62*
O=C(O)c1ccc2ncsc2c1 | 41
O=C(CCCCC(=O)Sc1ccccc1)Sc1ccccc1 | 39
O=C(OCn1ncc(Cl)c(Cl)c1=O)c1ccc(C(F)(F)F)cc1 | 46
O=c1cc(O)c2sc(Nc3ccc(Cl)c(F)c3)nc2[nH]1 | 39
Cn1c2ccccc2c2ccc3c(c21)C(=O)C=CC3=O | 37
O=C(CCNC(=O)c1ccc([N+](=O)[O-])cc1)NCCC1=CCCCC1 | 35
CCN1/C(=C/C=C/c2oc3ccc4ccccc4c3[n+]2CC)Oc2ccc3ccccc3c21 | 51
Cc1ccc(/C=C/C(=O)c2ccc([N+](=O)[O-])o2)cc1 | 46
CCc1ccc2c(c1)C(NC(C)=O)C(=O)N2CCN1CCOCC1 (stereo not given) | 80
CC(=O)NC1=C(N(C)C2CCS(=O)(=O)C2)C(=O)c2ccccc2C1=O (stereo not given) | 39
O=C(N/N=C/c1ccc(O)cc1O)c1ccc(CN2C(=O)c3cccc4cccc2c34)cc1 | -41*
O=C(NCc1ccncc1)C(=O)N/N=C/c1ccc(OCc2ccccc2)cc1 | -58*
CC(C(=O)O)N1C(=O)/C(=C/C=C/c2ccco2)SC1=S (stereo not given) | 56
CCC(C)(C)NC(=O)C1CCC(CNS(=O)(=O)c2cccc3nsnc23)CC1 (stereo not given) | 51
SMILES | HKDC1 act
CC1C/C(=C\c2cccnc2)C(=O)/C(=C/c2cccnc2)C1 (stereo not given) | 40
CCC[n+]1c2ccccc2cc2ccccc21 | 37
CC1=NNC(=O)/C1=C\c1cn(-c2ccccc2)nc1-c1ccc(Cl)cc1 | 37
COc1ccccc1/C=C\C(=O)NCC(=O)N/N=C/c1ccc(O)cc1O | -41*
CNCc1ccccc1Sc1cc(O)ccc1O | 64
O=C(CN1CCCc2ccccc21)N/N=C/c1ccc(O)cc1O | -43*
C=CCOc1ccc(C=NNc2ccc(S(=O)(=O)Nc3ccccc3C(=O)O)cc2[N+](=O)[O-])cc1OC | 51
O=C(O)c1cccc2cccc(-c3c4ccc(=O)c(O)c-4oc4c(O)c(O)ccc34)c12 | 70
CCCCN(CCCC)C(=S)N/N=C/c1c(C)[nH]n(-c2ccccc2)c1=O | -41*
CC(=O)NC1C(=O)N(CCN2CCOCC2)c2ccc(F)cc21 (stereo not given) | 79
Cc1cc(C)c(S(=O)(=O)/N=C2/C=C(SCC(=O)O)C(=O)c3ccccc32)cc1C | 51
CCOC(=O)C1CCN(C(=O)Nc2ccc3nc(-c4ccco4)c(-c4ccco4)nc3c2)CC1 | 43
Fc1ccc(N2C(=S)SC(=Nc3ccccc3)C2=Nc2ccccc2)cc1 | -50*
COc1ccc(S(=O)(=O)Nc2cc(SCC(=O)O)c(O)c3ccccc23)cc1 | 57
Cc1cc(C(=O)COC(=O)c2cc(O)c3ccccc3c2O)c(C)n1CC1CCCO1 (stereo not given) | 47
Cc1ccc(-n2c3nc(=O)[nH]c(=O)c-3cc3cc([N+](=O)[O-])ccc32)cc1 | 49
COc1ccc2c(c1)/C(=C\c1cccc(/C=C3/C(=O)Nc4ccc(OC)cc43)n1)C(=O)N2 | 37
COc1ncnc2c1oc1nc(C(C)C)c3c(c12)CC(C)(C)OC3 | 53
CCN(CC)c1ccc(C(=C2C=CC(=[N+](CC)CC)C=C2)c2ccc(N(CC)CC)cc2)cc1 | 54
O=C(C#Cc1ccccc1)c1cccc([N+](=O)[O-])c1 | 37
O=S(=O)(NC1c2cccc3cccc(c23)C1N1CCNCC1)c1ccccc1 (stereo not given) | -56*
Oc1ccc(/C=N/NC(=S)Nc2cccnc2)c(O)c1 | -40*
CCOc1ccccc1Nc1nnc(SCc2nnc(-c3cc(OC)c(OC)c(OC)c3)o2)s1 | 48
CC(C)Nc1nnc(SCC(=O)Nc2ccc3c(c2)C(=O)c2ccccc2C3=O)s1 | 43
O=[N+]([O-])c1ccc(Sc2nc3ccccc3o2)c([N+](=O)[O-])c1 | 35
SMILES | HKDC1 act
O=C(CSc1n[nH]c(-c2ccccc2)n1)Nc1ncc(Br)cc1Br | 48
CN(C)Cc1cc(O)c(CN(C)C)cc1O | 47
NC1=CC(=O)C(=O)c2ccccc21 | 49
c1ccc(Nc2cc(Nc3ccccc3)[nH]n2)cc1 | -47*
CSc1nc(N(C)CCO)c2sc3nc(-c4ccco4)c4c(c3c2n1)CCC4 | 47
O=[N+]([O-])c1ccc(N/N=C/c2ccc(O)c(O)c2O)c(S(=O)(=O)N2CCOCC2)c1 | 38
O=C1C(Cl)=C(N2CCCCC2)C(=O)C(Cl)=C1c1cnc(N2CCCCC2)s1 | 70
N=C1/C(=C\c2ccc(-c3ccc(C(=O)O)cc3)o2)C(=O)N=C2SC=C(c3ccccc3)N12 | 40
CCOc1ccc(N)c(SSc2cc(OCC)ccc2N)c1 | -42*
COc1ccc(S(=O)(=O)Nc2ccc(O)c3ccccc23)cc1 | 46
Cc1nc2c(c(=O)c3ccccc3n2C)c(=O)n1-c1ccccc1 | 51
CC(=NNC(=S)N1CCCCC1)c1cccc(C)n1 | -40*
Oc1ccc2ccccc2c1C=NC1CCCCC1 | 35
COc1ccc(C(=O)/C=C/Sc2nc3ccccc3o2)cc1 | 38
CCOC(=O)/C=C(\C)Sc1cc(O)c2ccccc2c1O | 57
O=C(/C=C/c1cccc(Cl)c1)c1ccc([N+](=O)[O-])o1 | 61
CCc1ccc(C2=NNC(=Nc3cccc(S(=O)(=O)N(C)C)c3)SC2)cc1 | -177*
O=C(CSc1nc(-c2ccc(F)cc2)nc2c1Cc1ccccc1O2)Nc1ccc(C(=O)O)cc1 | 44
Cc1ccc(C(=O)c2coc3c2C(=O)C(=O)c2ccccc2-3)cc1 | 57
O=C(NC(=S)NNC(=O)c1ccccc1O)c1ccco1 | -44*
CCOC(=O)c1sc(NC(=O)CSc2nnc(Cc3ccccc3)o2)c(C#N)c1C | -40*
CCc1ccc(S(=O)(=O)Nc2ccc(O)c3ccccc23)cc1 | 44
CCOC(=O)c1ccc(N=C2C(=S)N(c3ccc(C(=O)OCC)cc3)C(=N)N2/N=C/c2ccccc2)cc1 | -136*
COCCN1C=C2C(=O)C(C)(OC(=O)CCC(=O)OC)C(=O)C(Br)=C2C=C1c1ccc(OC)cc1 (stereo not given) | 38
COc1ccc(OC)c2[nH]c(=O)c(CCNC(=O)c3cc4ccccc4o3)cc12 | 38
CC1COCC(C)N1C1=C(Cl)C(=O)c2ccccc2C1=O (stereo not given) | 38
Cc1cc(C)c(S(=O)(=O)/N=C2\C=C(Nc3ccc(C(=O)O)cc3)C(=O)c3ccccc32)c(C)c1 | 41
